Results on three compounds are retold here after ChEMBL document CHEMBL1124774, “Synthesis and biological activity of some derivatives of rifamycin P” (1990).

One assay relates to Escherichia coli. Description: In vitro antibacterial activity of compound against Escherichia coli SKF 12140. In kind it is functional.
In the next assay the test system is Klebsiella pneumoniae. Description: In vitro antibacterial activity of compound against Klebsiella pneumoniae ISM. The assay is classed as functional.
Assay [1] has as its system Mycobacterium tuberculosis. The assay can be described thus: In vitro antibacterial activity of compound against Mycobacterium tuberculosis H37Rv ATCC 9660. In kind it is functional.
The test system of another assay is Neisseria gonorrhoeae. Description: In vitro antibacterial activity of compound against Neisseria gonorrhoeae ISM 68/126. In kind it is functional.
Another assay concerns Pseudomonas aeruginosa. The assay can be described thus: In vitro antibacterial activity of compound against Pseudomonas aeruginosa ATCC 10145. In kind it is functional. The method in brief: (§1)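 Twofold microdilution MIC in Iso-Sensitest broth over 128-0.0001 µg/mL. Inoculum was 10^4 cfu/mL, with incubation at 37 °C for 18-24 h.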
A further assay has as its system Proteus vulgaris. Description: In vitro antibacterial activity of compound against Proteus vulgaris X19H ATCC 881. In kind it is functional.
The subject of assay [2] is Staphylococcus aureus. Description: Activity in the murine model (OS route) of Staphylococcus aureus tour septicemia. In kind it is functional. In a few lines:
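Male and female CD1 mice (18-22 g) were infected ip with S. aureus Tour. The challenge was set so untreated mice died within 48 h. Groups were five mice, dosed once daily for 3 days starting immediately after infection. ED50 was calculated on day 10 from the percentage surviving at each dose.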

Assay [3] has as its system Staphylococcus epidermidis. Description: In vitro antibacterial activity of compound against Staphylococcus epidermidis ATCC 12228. In kind it is functional. The method in brief:
as §1

Assay [4] concerns Streptococcus pyogenes. Description: In vitro antibacterial activity of compound against Streptococcus pyogenes C 203 SKF 13400. In kind it is functional. The method in brief:
(§2)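 Streptococcal MICs were run by twofold microdilution in Todd-Hewitt broth over 128-0.0001 µg/mL. Inoculum was 10^4 cfu/mL, with incubation at 37 °C for 18-24 h.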

Assay [5] concerns Staphylococcus aureus. Description: In vitro antibacterial activity of compound against Staphylococcus aureus Tour L 165. The assay is classed as functional. The method in brief:
as §1

A further assay deals with Streptococcus pneumoniae. The assay can be described thus: In vitro antibacterial activity of compound against Streptococcus pneumoniae UC 41. In kind it is functional. The method in brief:
as §2

A further assay relates to Enterococcus faecalis. The assay can be described thus: In vitro antibacterial activity of compound against Streptococcus faecalis ATCC 7080. The assay is classed as functional. The method in brief:
as §1

Another assay has as its system Haemophilus influenzae. Description: In vitro antibacterial activity of compound against Haemophilus influenzae ATCC 19418. In kind it is functional.
Assay [6] deals with Mycobacterium avium. Description: 50% inhibition of the 20 Mycobacterium (MAC) avium complex clinical isolates. The assay is classed as functional. The method in brief: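 Agar-dilution MICs, 2-fold dilutions over 128-0.0001 μg/mL, on Middlebrook 7H10 agar with 2% glycerol and 10% OADC. Organisms from Loevenstein-Jensen slants were grown in 7H9 broth with 0.5% Tween and 10% OADC, adjusted to McFarland no. 1, and spotted with a multipoint inoculator. Plates were sealed and incubated at 22, 30 or 37 °C for 4-20 days depending on strain.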

For assay [7], the system named is Streptococcus pyogenes. Description: Inhibitory concentration of compound against Streptococcus pyogenus septicemia in the mouse, administarted in OS route. In kind it is functional. In a few lines:
(§3)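 Male and female CD1 mice (18-22 g) were infected ip with S. pyogenes C203, with the challenge set so untreated mice died within 48 h. Groups of five received a single treatment immediately after infection. ED50 was calculated from the percentage surviving at each dose on day 10.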

Assay [8] concerns Streptococcus pyogenes. Description: Inhibitory concentration of compound against Streptococcus pyogenus septicemia in the mouse, administarted in subcutaneous route. In kind it is functional. The note with it: sc. The method in brief:
as §3

The test system of assay [9] is Streptococcus pyogenes. The assay can be described thus: Minimum inhibitory concentration of compound against Streptococcus pyogenus septicemia in the mouse. The assay is classed as functional.
The subject of assay [10] is Mycobacterium avium. Description: 90% inhibition of the 20 Mycobacterium avium complex (MAC) clinical isolates.
In assay [11] the test system is Mycobacterium avium. The assay can be described thus: Minimum inhibitory concentration of compound against 20 Mycobacterium avium complex (MAC) clinical isolates.

Values after ≈ are worked out from the molar mass of the structure shown.

`COC1/C=C/OC2(C)Oc3c(C)c(O)c4c(O)c(c5sc(N6CCN(CCO)CC6)nc5c4c3C2=O)NC(=O)/C(C)=C\C=C\C(C)C(O)C(C)C(O)C(C)C(OC(C)=O)C1C` (configuration not stated): the MIC against Escherichia coli was found to be 8 µg/mL (≈ 9.23 µM); with Klebsiella pneumoniae, 32 µg/mL (≈ 36.9 µM); in assay [1], 1 µg/mL (≈ 1.15 µM); with Neisseria gonorrhoeae it was 0.125 µg/mL (≈ 0.144 µM); in the assay with Pseudomonas aeruginosa it was 16 µg/mL (≈ 18.5 µM); with Proteus vulgaris, 16 µg/mL (≈ 18.5 µM). For the same compound, the MIC in [3] turned out to be 0.125 µg/mL (≈ 0.144 µM); in the assay on Streptococcus pyogenes [4] it was 0.016 µg/mL (≈ 0.0185 µM); against Staphylococcus aureus [5] it was 0.016 µg/mL (≈ 0.0185 µM); in the assay on Streptococcus pneumoniae, 0.008 µg/mL (≈ 0.00923 µM); with Enterococcus faecalis, 4 µg/mL (≈ 4.61 µM); against Haemophilus influenzae, 0.125 µg/mL (≈ 0.144 µM). Further, the ED50 with Staphylococcus aureus [2] was more than 20 mg/kg.

`CCCCN(CCCC)c1nc2c(s1)c1c(O)c3c(O)c(C)c4c(c32)C(=O)C(C)(O/C=C/C(OC)C(C)C(OC(C)=O)C(C)C(O)C(C)C(O)C(C)/C=C/C=C(/C)C(=O)N1)O4` (configuration not stated): the MIC with Escherichia coli was more than 128 µg/mL; in the assay on Klebsiella pneumoniae, more than 128 µg/mL; with Neisseria gonorrhoeae, 2 µg/mL (≈ 2.31 µM); against Pseudomonas aeruginosa, more than 128 µg/mL; against Proteus vulgaris, more than 128 µg/mL; in [3], 0.125 µg/mL (≈ 0.144 µM). Further, the MIC in the assay with Streptococcus pyogenes [9] is 0.125 µg/mL (≈ 0.144 µM); with Streptococcus pyogenes [4], 0.125 µg/mL (≈ 0.144 µM); in the assay on Staphylococcus aureus [5], 0.063 µg/mL (≈ 0.0727 µM); in the assay on Streptococcus pneumoniae, 0.063 µg/mL (≈ 0.0727 µM); in the assay on Enterococcus faecalis it was 4 µg/mL (≈ 4.62 µM); against Haemophilus influenzae, 1 µg/mL (≈ 1.15 µM). The same compound yielded an MIC against Mycobacterium avium [11] of 0.25 µg/mL (≈ 0.289 µM). In the assay on Mycobacterium avium [6], the MIC50 is 1 µg/mL (≈ 1.15 µM). For the same compound, the ED50 in the assay with Streptococcus pyogenes [7] came to 1.23 mg/kg; in the assay on Streptococcus pyogenes [8], 1.62 mg/kg. This compound showed an MIC90 against Mycobacterium avium [10] of 2 µg/mL (≈ 2.31 µM).

As for `CCCCNc1nc2c(s1)c1c(O)c3c(O)c(C)c4c(c32)C(=O)C(C)(O/C=C/C(OC)C(C)C(OC(C)=O)C(C)C(O)C(C)C(O)C(C)/C=C/C=C(/C)C(=O)N1)O4` (configuration not stated), the MIC in the assay with Escherichia coli turned out to be 16 µg/mL (≈ 19.8 µM); in the assay on Klebsiella pneumoniae, 64 µg/mL (≈ 79 µM); against Neisseria gonorrhoeae, 0.125 µg/mL (≈ 0.154 µM); in the assay with Pseudomonas aeruginosa, 8 µg/mL (≈ 9.88 µM); in the assay with Proteus vulgaris, 16 µg/mL (≈ 19.8 µM); in [3] it was 0.016 µg/mL (≈ 0.0198 µM). Moreover, the MIC against Streptococcus pyogenes [9] is 0.063 µg/mL (≈ 0.0778 µM); in the assay with Streptococcus pyogenes [4] it was 0.063 µg/mL (≈ 0.0778 µM); against Staphylococcus aureus [5], 0.032 µg/mL (≈ 0.0395 µM); against Streptococcus pneumoniae it was 0.063 µg/mL (≈ 0.0778 µM); in the assay on Enterococcus faecalis, 1 µg/mL (≈ 1.23 µM); against Haemophilus influenzae, 0.125 µg/mL (≈ 0.154 µM). The same compound came in with an MIC with Mycobacterium avium [11] of 2 µg/mL (≈ 2.47 µM). The same compound returned an MIC50 against Mycobacterium avium [6] of 32 µg/mL (≈ 39.5 µM). In addition, the ED50 with Streptococcus pyogenes [7] is more than 10 mg/kg; in the assay on Streptococcus pyogenes [8] it was 6.6 mg/kg. Further, the MIC90 with Mycobacterium avium [10] was 64 µg/mL (≈ 79 µM).
